FN deposit inh: fibronectin deposition inhibition; 350,000 compounds, 0.086% hits; AH1F fibroblasts, Alexa488-fibronectin deposition fluorescence, overnight; inhibition, % at 12.6 µM; AID 743247;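 active = mean inhibition across replicates of 30% or more, regardless of how many single replicates reach that level; inconclusive = mean under 30% yet at least half of replicates reach 30%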;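 also: positive control wells lacked labelled fibronectin entirely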
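Material: AH1F fibroblast monolayer depositing Alexa488-labelled fibronectin into matrix | Input: 10000 AH1F cells/well | Medium: DMEM plus 2% serum, read in PBS | Reagent: Alexa488-fibronectin, 24 nM final in well | Compound dosing: One dose per compound, pinned | Schedule: 1 h adhesion, overnight exposure | Measured by: Fluorescence at 485 nm excitation, 525 nm emission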
FGF22 binding: binders of recombinant human FGF22 by thermal shift; SYPRO orange fluorescence; percent of sucrose octasulfate shift, DMSO zero; Q9HCT0; activity (Tm shift, normalised), % at 9.99 µM; 340,000 compounds, 1.5% hits;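 active = mean Tm shift, scaled 0 neutral to 100 positive control, at about 1.3% or above, every replicate too, limit read from the data; inconclusive = no clear call, values can overlap the other calls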
Target sequence (Q9HCT0 whole entry, looked up): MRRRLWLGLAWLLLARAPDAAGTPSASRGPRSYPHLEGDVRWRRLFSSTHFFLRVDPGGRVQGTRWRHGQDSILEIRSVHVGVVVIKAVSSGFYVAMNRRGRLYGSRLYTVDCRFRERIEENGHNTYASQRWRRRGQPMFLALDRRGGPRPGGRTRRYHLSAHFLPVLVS
ARNT TACC3 PPI: disrupts binding between human ARNT and TACC3. Q9Y6A5. 390,000 compounds, 0.66% hits. inhibition, % at 9.99 µM. AlphaScreen His-ARNT PAS-B/GST-TACC3 binding, luminescence; TACC3 fragment carries E629A point mutation;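 active = mean inhibition of replicates at least 50% and at least half of replicates each reaching 50%; inconclusive = half or more replicates reach 50% but mean below 50%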;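 also: 0% = complete ARNT plus TACC3 wells and 100% = ARNT alone without TACC3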
Xi reactivation: X-chromosome reactivation activator. XiGFP mouse fibroblasts, % GFP-positive cells imaging, 3 d; cells co-treated with 5-aza-dC sensitizer; scaled so ellipticine positive control = 100%. activation, % at 7.58 µM. 360,000 compounds, 0.055% hits;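 active = mean normalized replicate activation at least 10% and every replicate at or above 10%; inconclusive = only one of the two criteria met; inactive = mean below 10% and not all replicates reach 10%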;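 also: 0% = median of on-plate neutral control wells and 100% = ellipticine 6 µM median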
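assay system = SV40-immortalized XiGFP fibroblast cells, line 68-5-11 | buffer or medium = DMEM plus 5-aza-dC sensitizer | doses = single-point pinned compound dosing | times = 3-day compound exposure, then 15 min fixation at room temperature | benchmarks = positive control ellipticine, 6 µM final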
SIRT5 inh: inhibitors of human sirtuin-5 desuccinylase; Q9NXA8; Purified SirT5, succinyl-peptide AMC, trypsin-coupled fluorescence; inhibition, % at 15 µM; 330,000 compounds, 1.1% hits; AID 652115; in the data active = inhibition above about 15%; inconclusive = no clear call, values can overlap the other calls
Target sequence (Q9NXA8 whole entry, looked up): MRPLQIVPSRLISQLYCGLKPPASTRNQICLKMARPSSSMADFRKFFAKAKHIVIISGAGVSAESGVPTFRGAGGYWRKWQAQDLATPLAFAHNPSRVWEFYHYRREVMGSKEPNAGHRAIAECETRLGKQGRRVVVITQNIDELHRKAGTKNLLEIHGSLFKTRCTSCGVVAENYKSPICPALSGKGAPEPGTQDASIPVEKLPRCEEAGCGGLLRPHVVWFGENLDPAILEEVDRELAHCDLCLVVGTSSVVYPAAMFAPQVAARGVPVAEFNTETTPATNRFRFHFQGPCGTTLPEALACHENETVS
DENV2 CPE rescue: protects cells from dengue virus 2 cytopathic effect; AID 651640; CPE inhibition, % at 9.99 µM; 350,000 compounds, 1.7% hits; DENV2-infected cells, cytopathic effect rescue, plate reader; in the data active = CPE inhibition above about 20%, passing the limit was not always enough; inconclusive = no clear call, values can overlap the other calls; tested in BHK-21 cells;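 also: 0% = median of neutral control wells and 100% = median of positive control wells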
ARNT Alpha ctr-1: interferes with AlphaScreen signal, flagging false ARNT-TACC3 hits; His-ARNT PASB-GST AlphaScreen artifact counter-screen, luminescence; 1,200 compounds, 50% hits; shares compounds with ARNT TACC3 PPI; AC50, µM (series often up to 68 µM), inactives show at the top dose activity change, negative = signal decrease;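 active = every separate test run was called active for a drop in luminescence, with AC50 within twice the top valid dose, actives reach about 71 µM in these data; inconclusive = the separate test runs disagree in their calls; inactive = all runs inactive, including signal change in the wrong direction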
ARNT Alpha ctr-2: AlphaScreen artifact flagged for ARNT-TACC3 inhibitors; shares compounds with ARNT TACC3 PPI; Dual-tagged His-ARNT PASB-GST AlphaScreen artifact counter-screen; AC50, µM; AID 720564; 45 compounds, 70% hits;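 active = luminescence drop, with half-maximal potency fitted within twice the sample's top valid dose, cut at about 70 µM in these data; inactive = the rest, including signal moving the wrong way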
* = called active by the depositor; ? = inconclusive; / = no result given; [ ] = another dose, or the depositor's remark. Rows were chosen to be rich in hits. Some 3.8% of all compounds tested hit in one or more screens of this group.

SMILES	FN deposit inh	FGF22 binding	ARNT TACC3 PPI	Xi reactivation	SIRT5 inh	DENV2 CPE rescue	ARNT Alpha ctr-1	others
CO[C@@H]1CN(C)C(=O)c2ccc(NC(=O)NC3CCCCC3)cc2OC[C@@H](C)N(C(C)=O)C[C@H]1C	0.0	/	/	0.4	/	/	/
COc1cc(CCNc2ccc3nnc(-c4ccccc4)n3n2)cc(OC)c1OC	5.3	-0.1	55.8*	0.0	-1.2	4.1	68.5µM*
O=C(C[C@@H]1CC[C@H]2[C@@H](COC[C@@H](O)CN2C(=O)Cc2ccccc2)O1)NC1CCCC1	-3.4	-0.3	-0.2	0.0	-3.4	2.6	/
Cc1ccc(C(=O)Oc2ccc(/C=C3\C(=N)N4N=C(N5CCOCC5)SC4=NC3=O)cc2)cc1	-0.8	0.1	56.3*	-0.1	-0.8	5.6	-27.0%
CCNC(=O)C[C@@H]1CC[C@H]2[C@@H](COc3ccc(NC(=O)c4cccc(C(F)(F)F)c4)cc3C(=O)N2C)O1	/	0.1	-0.3	0.0	/	3.2	/
Cc1ccccc1C(=O)Nc1nnc(-c2ccco2)o1	-0.8	0.0	61.6*	0.3	5.7	4.7	-32.7%
Brc1ccc(-c2csc(N3CCC(c4ccccc4)C3)n2)cc1 (configuration not stated)	-6.6	/	8.5	/	/	/	/
CC1CCN(S(=O)(=O)c2ccc(C(=O)Nc3nnc(C4CC4)o3)cc2)CC1	-0.4	-0.1	42.7	0.3	-1.3	4.3	/	ARNT Alpha ctr-2=>136
C[C@@H]1CN([C@H](C)CO)C(=O)c2cc(C3=CCCCC3)cnc2O[C@H]1CN(C)C(=O)Nc1cccc(F)c1	-3.0	-0.2	-2.4	-0.1	3.1	18.5	/
CCOC(=O)N1CCC(NC(=O)C(Cc2ccccc2)NC(=O)c2ccco2)CC1 (configuration not stated)	4.7	/	-4.4	/	/	/	/
CCOc1ccc2c(c1)C(N(CCN1CCOCC1)C(=O)Nc1ccccc1)CC(C)(C)O2 (configuration not stated)	6.9	-0.2	57.5*	0.0	-5.3	-2.1	-7.8%
C=CCOc1cccc(C(=O)/C=C2/C(=O)Nc3ccccc32)c1	15.4	0.2	-6.1	0.3	-1.0	-9.5	/
C/C=C/c1ccc2c(c1)O[C@H](CN(C)C(C)=O)[C@@H](C)CN([C@H](C)CO)S2(=O)=O	-6.5	0.1	-6.5	0.2	-3.0	-1.8	/
O=C(C1CC1)N1CC(=O)N2[C@H](C1)[C@H](c1ccc(C#CCc3ccccc3)cc1)[C@@H]2CO	-4.0	/	/	0.0	4.4	-4.6	/
CCN1[C@@H]2c3ccc(-c4cccc(F)c4)c(=O)n3C[C@H]1[C@H](CO)[C@H]2C(=O)NCCCN(C)C	/	0.0	-2.5	0.4	-2.7	8.0	/
CCC(=O)NC[C@H]1[C@@H](c2ccccc2)[C@@H](CO)N1C(=O)C1CCC1	/	0.4	-6.9	0.1	1.7	18.8	/
COc1ccccc1NC(=O)N[C@H]1CC[C@H](CC(=O)N[C@H](C)c2ccccc2)O[C@H]1CO	-1.3	-0.2	-30.9	0.0	2.4	-5.0	/
O=C(CN1CCN(c2ncc(C(F)(F)F)cc2Cl)CC1)N1CCN(c2ncc(C(F)(F)F)cc2Cl)CC1	-17.2	/	/	/	-5.2	/	/
O=c1[nH][nH]c(=O)c2nc(Nc3ccccc3)ncc12	5.0	-0.2	69.3*	0.0	-2.1	-8.9	-16.9%
O=C(O)COc1ccccc1/C=N/NC(=O)c1cccc(S(=O)(=O)Nc2cccc(Cl)c2)c1	-10.2	43.0*	51.7*	0.0	-2.1	1.1	71.2µM*
CN(C)CC(=O)N[C@@H]1CC[C@H](CC(=O)NCCN2CCCCC2)O[C@H]1CO	5.7	0.0	0.6	0.5	1.8	-0.5	/
CCNC(=O)C[C@@H]1CC[C@@H]2[C@@H](COc3ccc(NC(=O)Cc4cccs4)cc3C(=O)N2C)O1	1.1	0.0	6.1	0.1	-5.1	6.2	/
CCOC(=O)C1CCN(C(=O)COC(=O)c2ccc([N+](=O)[O-])o2)CC1	7.6	0.2	33.2*	0.0	-5.8	76.3*	-10.8%
CC1CC(C)CN(S(=O)(=O)c2ccc(C(=O)Nc3nnc(C4=COCCO4)o3)cc2)C1 (configuration not stated)	/	/	/	/	/	/	/	ARNT Alpha ctr-2=>136
FC(F)(F)c1cnc(C(c2ccccn2)c2ncn[nH]2)c(Cl)c1 (configuration not stated)	4.0	0.4	62.0*	0.1	1.5	2.2	58.1µM*
SMILES	FN deposit inh	FGF22 binding	ARNT TACC3 PPI	Xi reactivation	SIRT5 inh	DENV2 CPE rescue	ARNT Alpha ctr-1	others
COc1ccc2ccccc2c1/C=N/NC(=O)c1ccc(C)nc1	0.8	0.0	-4.6	0.1	-2.7	-2.8	/
Cc1cccc(C(=O)Nc2nnc(-c3cccnc3)o2)c1	/	0.1	58.9*	-0.1	5.9	-2.3	-34.7%
COc1ccc2nc(/N=C/c3c(C)[nH]n(-c4ccc(C)cc4)c3=O)sc2c1	-4.0	0.1	55.5*	0.0	/	-18.2	-37.3%
CCOc1ccccc1NC(=O)CN(c1ccc(OC)cc1)S(=O)(=O)c1c(C)[nH]c(=O)[nH]c1=O	4.5	-0.3	55.0*	0.2	-0.3	-7.0	29.5µM*
Cc1noc(C)c1S(=O)(=O)N(C)C[C@H]1Oc2ccc(NC(=O)c3ccncc3)cc2C(=O)N([C@H](C)CO)C[C@@H]1C	/	/	/	0.2	/	/	/
CN(Cc1ccccc1)CC(O)COc1ccc(CNCc2nccn2C)cc1 (configuration not stated)	-7.0	0.1	63.2*	0.0	-1.7	11.4	-16.3%
C[C@@H]1CN([C@H](C)CO)C(=O)c2cc(NS(C)(=O)=O)ccc2O[C@H]1CN(C)C(=O)NC1CCCCC1	/	-0.1	-4.3	-1.0	-3.6	1.8	/
Oc1ccc(C2=Nn3c(nnc3-c3ccco3)SC2)cc1O	/	/	69.6*	/	/	/	-34.5%
CCNC(=O)C(=O)c1c(-c2ccccc2)[nH]c2ccccc12	-0.2	-0.1	-0.6	0.1	1.0	2.8	/
c1ccc(C2=Nn3c(nnc3-c3ccccn3)SC2)cc1	5.5	/	60.9*	/	/	/	-9.0%
O=C(c1nn(-c2ccccc2)c(=O)c2ccccc12)N1CCN(c2ccccn2)CC1	-6.3	/	-1.3	/	/	/	/
O=C(C1CCCCC1)N1CC[C@@H]2[C@@H](CO)Nc3ccc(Br)cc3[C@@H]21	-2.5	0.2	4.9	0.1	6.7	15.3	/
O=C(NCc1ccccc1)c1cc(-c2ccccc2)on1	/	/	/	/	/	/	-2.4%[38 µM]

Assay outcomes: PubChem, Broad Institute
